ChEMBL document CHEMBL4049428, “Exploring Derivatives of Quinazoline Alkaloid l-Vasicine as Cap Groups in the Design and Biological Mechanistic Evaluation of Novel Antitumor Histone Deacetylase Inhibitors” (J Med Chem, 2017)

Legend:
MCF7 = test: Cytotoxicity against human MCF7 cells assessed as growth inhibition after 48 hrs by MTT assay; format: functional, cell-based; conditions: MCF7, 48 h
Caco-2 = test: Cytotoxicity against human Caco2 cells assessed as growth inhibition after 48 hrs by MTT assay; format: functional, cell-based; conditions: Caco-2, 48 h
HL-60 [1] = test: Induction of mitochondrial membrane potential loss in human HL60 cells assessed as intact mitochondrial membrane potential at 5 uM measured after 48 hrs by Rh123 dye-based flow cytometric analysis (reference value: 91.3%); format: functional
Outline: (§1)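 Cells seeded in 6-well plates 2-4 h, then 48 h with compound; Rh-123 1 µM added for the final half hour; cells centrifuged, washed twice in PBS, resuspended in PBS, and Ψm loss quantified by flow cytometry as percentage of cells.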

Histone deacetylase 1 = Histone deacetylase 1 (Homo sapiens, UniProt Q13547); test: Inhibition of HDAC 1 in human HeLa nuclear extract using HDAC substrate-3 measured after 60 mins by fluorometric analysis
HL-60 [2] = test: Induction of mitochondrial membrane potential loss in human HL60 cells at 0.125 uM measured after 48 hrs by Rh123 dye-based flow cytometric analysis (reference value: 5.6%); format: functional; outline: as §1
Histone deacetylase 9 = Histone deacetylase 9 (Homo sapiens, UniProt Q9UKV0); test: Inhibition of HDAC 9 in human HeLa nuclear extract using fluorogenic HDAC class 2A substrate measured after 60 mins by fluorometric analysis
MOLT-4 [3] = test: Induction of reactive oxygen species in human MOLT4 cells at 10 uM measured after 48 hrs by H2DCFDA dye-based flow cytometric analysis (reference value: 1.1%); format: functional
Histone deacetylase 8 = Histone deacetylase 8 (Homo sapiens, UniProt Q9BY41); test: Inhibition of HDAC 8 in human HeLa nuclear extract using fluorogenic HDAC class 2A substrate measured after 60 mins by fluorometric analysis
MOLT-4 [4] = test: Induction of reactive oxygen species in human MOLT4 cells at 1 uM measured after 48 hrs by H2DCFDA dye-based flow cytometric analysis (reference value: 1.1%); format: functional
[5] = Inhibition of HDAC in human HeLa nuclear extract using Boc-Lys(Ac)-AMC as substrate measured after 30 mins by fluorometric analysis
PC-3 = test: Cytotoxicity against human PC3 cells assessed as growth inhibition at 10 uM after 48 hrs by MTT assay; format: functional; conditions: PC-3, 48 h, read-out: GI

Chain of Histone deacetylase 8 (Q9BY41 whole entry): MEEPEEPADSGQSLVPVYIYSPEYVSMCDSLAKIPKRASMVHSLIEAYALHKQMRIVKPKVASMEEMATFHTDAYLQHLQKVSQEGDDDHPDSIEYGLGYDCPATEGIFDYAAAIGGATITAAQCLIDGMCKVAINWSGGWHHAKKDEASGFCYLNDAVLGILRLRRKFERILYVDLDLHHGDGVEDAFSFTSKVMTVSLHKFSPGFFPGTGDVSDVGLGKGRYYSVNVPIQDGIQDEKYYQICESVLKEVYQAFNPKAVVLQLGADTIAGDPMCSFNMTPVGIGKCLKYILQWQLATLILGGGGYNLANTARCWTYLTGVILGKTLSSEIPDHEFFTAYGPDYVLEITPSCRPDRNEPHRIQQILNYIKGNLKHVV
Chain of Histone deacetylase 9 (Q9UKV0 whole entry): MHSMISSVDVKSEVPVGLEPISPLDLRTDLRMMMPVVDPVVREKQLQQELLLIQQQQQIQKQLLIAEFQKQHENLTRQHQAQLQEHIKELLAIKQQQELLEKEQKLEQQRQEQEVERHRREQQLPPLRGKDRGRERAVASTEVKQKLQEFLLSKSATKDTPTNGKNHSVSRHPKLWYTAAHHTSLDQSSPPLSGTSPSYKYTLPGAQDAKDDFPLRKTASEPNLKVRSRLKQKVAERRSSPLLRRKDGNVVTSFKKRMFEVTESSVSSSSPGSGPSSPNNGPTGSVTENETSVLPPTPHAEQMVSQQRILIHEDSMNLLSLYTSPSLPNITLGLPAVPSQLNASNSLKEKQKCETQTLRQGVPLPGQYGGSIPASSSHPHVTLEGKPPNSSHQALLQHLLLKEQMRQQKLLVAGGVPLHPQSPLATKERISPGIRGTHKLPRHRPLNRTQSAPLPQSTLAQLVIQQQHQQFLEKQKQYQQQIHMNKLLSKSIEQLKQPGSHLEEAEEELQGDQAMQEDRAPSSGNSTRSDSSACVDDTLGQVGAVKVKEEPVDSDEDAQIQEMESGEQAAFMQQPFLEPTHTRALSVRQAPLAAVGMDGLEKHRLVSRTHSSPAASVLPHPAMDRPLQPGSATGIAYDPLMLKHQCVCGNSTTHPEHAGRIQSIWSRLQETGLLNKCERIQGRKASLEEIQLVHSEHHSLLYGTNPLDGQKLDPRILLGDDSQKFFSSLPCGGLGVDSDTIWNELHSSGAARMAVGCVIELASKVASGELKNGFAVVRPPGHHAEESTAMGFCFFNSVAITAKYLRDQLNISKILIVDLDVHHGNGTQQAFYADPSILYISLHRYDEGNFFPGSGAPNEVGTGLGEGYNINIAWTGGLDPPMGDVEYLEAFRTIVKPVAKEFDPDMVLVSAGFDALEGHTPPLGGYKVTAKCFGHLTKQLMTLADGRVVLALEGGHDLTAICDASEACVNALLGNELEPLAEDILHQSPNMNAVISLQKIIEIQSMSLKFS
Chain of Histone deacetylase 1 (Q13547 whole entry): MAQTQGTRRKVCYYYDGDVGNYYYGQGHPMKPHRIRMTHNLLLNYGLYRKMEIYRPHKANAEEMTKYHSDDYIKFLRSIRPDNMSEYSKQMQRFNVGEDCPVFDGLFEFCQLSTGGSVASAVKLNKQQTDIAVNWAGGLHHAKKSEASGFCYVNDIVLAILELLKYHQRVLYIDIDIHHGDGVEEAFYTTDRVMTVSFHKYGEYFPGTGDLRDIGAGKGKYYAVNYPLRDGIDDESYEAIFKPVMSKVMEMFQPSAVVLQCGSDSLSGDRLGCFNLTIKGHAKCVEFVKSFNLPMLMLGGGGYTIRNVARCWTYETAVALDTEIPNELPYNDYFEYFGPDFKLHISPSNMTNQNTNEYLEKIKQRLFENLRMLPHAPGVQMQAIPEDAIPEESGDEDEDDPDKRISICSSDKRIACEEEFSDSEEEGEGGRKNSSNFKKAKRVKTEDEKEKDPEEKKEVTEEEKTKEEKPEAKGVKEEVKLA

Question: For `O=C(CCCCCCC(=O)Nc1ccccc1CN1CC[C@H](O)C1)NO`, which IC50 (MCF7) is on record?
Answer: 1500 nM

Question: And the IC50 (Caco-2)?
Answer: 6000 nM

Question: And the Activity (HL-60 [1])?
Answer: 82.6%

Question: And the IC50 (Histone deacetylase 1)?
Answer: 415 nM

Question: And the Activity (HL-60 [2])?
Answer: 7.5%

Question: And the IC50 (Histone deacetylase 9)?
Answer: > 10000 nM

Question: And the Activity (MOLT-4 [3])?
Answer: 0.9%

Question: And the IC50 (Histone deacetylase 8)?
Answer: 211 nM

Question: And the Activity (MOLT-4 [4])?
Answer: 1.1%

Question: And the IC50 [5]?
Answer: 370 nM

Question: What about the inhibition of growth at 10 µM (PC-3) of the same molecule?
Answer: 29%
